According to paper PMC5377441 (International Journal for Parasitology: Drugs and Drug …, 2017):
Where two headings read alike, the source gives them in different places. Marks after values point to notes of the source that are not given here.

Tests used:
[1] = test system: adult H. polygyrus; assay: In vitro drug activity against adult H. polygyrus, phenotypic readout; format: cell-based, Heligmosomoides polygyrus; settings: 200 μM, 72 h
Method in brief: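 Adult H. polygyrus were dissected from NMRI mice from ten days post-infection onward. Four worms per drug were incubated in 2 ml at 200 μM for 72 h, with DMSO-matched worms as controls. Motility, transparency and morphology were scored from 3 (normal) to 0 (highly impaired or dead). Runs were done in duplicate and repeated once.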

[2] = test system: H. polygyrus; assay: In vitro drug uptake and elimination by H. polygyrus; format: in vitro ADME, Heligmosomoides polygyrus
[3] = test system: T. muris; assay: In vitro drug uptake and elimination by T. muris; format: in vitro ADME, Trichuris muris
[4] = test system: H. polygyrus; assay: Uptake of albendazole and its metabolites by H. polygyrus in vivo; set-up: species or system Heligmosomoides polygyrus in NMRI mice; settings: for albendazole in worms: oral 100 mg/kg, average
Method in brief: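 Female NMRI mice were infected by oral gavage with 80 H. polygyrus L3. Groups received 100 mg/kg albendazole, albendazole after 50 mg/kg ABT given 16 h earlier, or albendazole sulfoxide, orally or intraperitoneally. Four mice per time point were killed at 2, 5 or 8 h (intraperitoneal groups at 2 h only). Worms were recovered, and drug was quantified by HPLC-UV/vis and reported per ten worms.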

[5] = format: in vivo, NMRI mice; settings: for albendazole in small intestinal mucosa / albendazole in stomach content: intraperitoneal 100 mg/kg, 2 h
[6] = test system: adult T. muris; settings: 72 h, ref Keiser et al., cited from earlier work
[7] = test system: trichuriasis; settings: ref Keiser and Utzinger, 2008; cited from earlier work
[8] = test system: hookworm infections; settings: single oral dosage; ref Keiser and Utzinger, 2008; cited from earlier work
[9] = test system: H. polygyrus; settings: oral 100 mg/kg, ref Unpublished data, 100 mg/kg, cited from earlier work
[10] = test system: T. muris; settings: ref Keiser et al., 2013, cited from earlier work
[11] = test system: T. muris; assay: Drug uptake by T. muris in vivo; set-up: species or system Trichuris muris in C57BL/10 mice; settings: for drug quantity in worms, maximum: in vivo
[12] = format: in vivo, C57BL/10 mice
[13] = oral 100 mg/kg, rats; ref Cowan et al., 2016; cited from earlier work

## CCCS(=O)(=O)c1ccc2nc(NC(=O)OC)[nH]c2c1 [Albendazole sulfone, albendazole sulfone]
[1]
  Drug effect (reduction of parasite viability): 40% [200 μM]
[1]; listed as albendazole sulfone
  Drug effect (reduction of parasite viability): 40%
[2]; incubation 5 to 100 μM, 24 h, range or mean over the concentrations
  albendazole sulfoxide detected in worms: 15 nmol/10 worms
[2]; incubation 5 to 100 μM, 24 h, range, mean or maximum over the concentrations
  albendazole sulfone detected in worms: 33 nmol/10 worms
[2]; incubation at 5 μM, 24 h
  ABZSO2 in worms: 33 ± 10 nmol/10 worms
  ABZSO in medium: 0.2 ± 0.1 µM
  ABZSO in worms: 19 ± 10 nmol/10 worms
[2]; incubation at 10 μM, 24 h
  ABZSO2 in worms: 51 ± 23 nmol/10 worms
  ABZSO in medium: 0.2 ± 0.1 µM
  ABZSO in worms: 19 ± 3 nmol/10 worms
[2]; incubation at 25 μM, 24 h
  ABZSO2 in worms: 23 ± 8 nmol/10 worms
  ABZSO in medium: 0.4 ± 0.0 µM
  ABZSO in worms: 13 ± 11 nmol/10 worms
[2]; incubation at 50 μM, 24 h
  ABZSO2 in worms: 30 ± 20 nmol/10 worms
  ABZSO in medium: 0.3 ± 0.0 µM
  ABZSO in worms: 9 ± 5 nmol/10 worms
[2]; incubation at 75 μM, 24 h
  ABZSO2 in worms: 31 ± 8 nmol/10 worms
  ABZSO in medium: 0.3 ± 0.0 µM
  ABZSO in worms: 16 ± 11 nmol/10 worms
[2]; incubation at 100 μM, 24 h
  ABZSO2 in worms: 33 ± 21 nmol/10 worms
  ABZSO in medium: 0.2 ± 0.0 µM
  ABZSO in worms: 16 ± 8 nmol/10 worms
[3]; incubation 5-100 μM, 24 h
  albendazole in the parasite and the culture medium: neither detected
  albendazole sulfoxide in the parasite and the culture medium: neither detected
[3]; incubation at 5 μM, 24 h
  ABZSO2 in worms: 122 ± 45 nmol/10 worms
[3]; incubation at 10 μM, 24 h
  ABZSO2 in worms: 185 ± 55 nmol/10 worms
[3]; incubation at 25 μM, 24 h
  ABZSO2 in worms: 421 ± 171 nmol/10 worms
[3]; incubation at 50 μM, 24 h
  ABZSO2 in worms: 780 ± 258 nmol/10 worms
[3]; incubation at 75 μM, 24 h
  ABZSO2 in worms: 1127 ± 451 nmol/10 worms
[3]; incubation at 100 μM, 24 h
  ABZSO2 in worms: 1348 ± 447 nmol/10 worms

## CCC[S+]([O-])c1ccc2[nH]c(NC(=O)OC)nc2c1 (stereo not shown) [Albendazole sulfoxide, albendazole sulfoxide]
[1]
  Drug effect (reduction of parasite viability): 60% [200 μM]
[1]; listed as albendazole sulfoxide
  Drug effect (reduction of parasite viability): 60%
[4]
  albendazole in worms: No albendazole was detected
[5]
  albendazole in small intestinal mucosa: no albendazole was detected
  albendazole in stomach content: no albendazole was detected
[5]; oral 100 mg/kg, 5 h
  albendazole sulfoxide in plasma, compared to the albendazole treatment: 5.2 fold
  albendazole sulfoxide in the mucosa of the small intestine: 137 µmol/g
[5]; oral 100 mg/kg, other time points (2 and 8 h)
  albendazole sulfoxide in the mucosa of the small intestine: below 27 μmol/g
[2]; incubation 5 to 100 μM, 24 h
  albendazole in the culture medium: Neither albendazole nor albendazole sulfone could be quantified
  albendazole sulfone in the culture medium: Neither albendazole nor albendazole sulfone could be quantified

## CCCSc1ccc2nc(NC(=O)OC)[nH]c2c1 [Albendazole, albendazole]
[1]
  Drug effect (reduction of parasite viability): 50% [200 μM]
[1]; listed as albendazole
  Drug effect (reduction of parasite viability): 50%
[4]; in vivo, 100 mg/kg
  albendazole quantity in worms, maximum: up to 10 nmol per ten H. polygyrus
[4]
  albendazole in worms: 6.2 nmol/10 worms
[6]; incubation at >600 μM, 2012
  Drug effect: <50% ^b
[7]
  cure rate: below 36%
[8]
  cure rate: 72%
[9]
  Worm burden reduction: 100% [100 mg/kg] ^a
[9]; listed as albendazole
  Worm burden reduction: 100%
[10]; oral 300 mg/kg
  Worm burden reduction: 42% [300 mg/kg] ^c
[5]
  albendazole in small intestinal mucosa: not found
  albendazole in stomach content: 2217 µmol/g
[5]; oral 100 mg/kg, 8 h
  albendazole in the mucosa: 13 µmol/g
[5]; oral 100 mg/kg, end of the decrease over time (2-8 h)
  albendazole in large intestine content: 99 µmol/g
[5]; oral 100 mg/kg, start of the decrease over time (2-8 h)
  albendazole in large intestine content: 462 µmol/g
[2]; incubation 5 to 100 μM, 24 h
  albendazole sulfone in the culture medium: could not be quantified
[2]; incubation at 5 μM, 24 h
  ABZ in worms: 13 ± 6 nmol/10 worms
[2]; incubation at 10 μM, 24 h
  ABZ in worms: 16 ± 5 nmol/10 worms
[2]; incubation at 25 μM, 24 h
  ABZ in worms: 5 ± 8 nmol/10 worms
[2]; incubation at 50 μM, 24 h
  ABZ in worms: 28 ± 4 nmol/10 worms
[2]; incubation at 50 μM, longer than 8 h
  albendazole in worms, plateau: 29 nmol/10 worms
[2]; incubation at 75 μM, 24 h
  ABZ in worms: 55 ± 49 nmol/10 worms
[2]; incubation at 100 μM, 24 h
  ABZ in worms: 10 ± 21 nmol/10 worms
[11]
  drug quantity in worms, maximum: up to 31 nmol per ten T. muris
[3]; incubation 5 to 100 μM, 24 h
  albendazole sulfone in the culture medium: not detected
[3]; incubation at 5 μM, 24 h
  ABZ in worms: 94 ± 44 nmol/10 worms
[3]; incubation at 10 μM, 24 h
  ABZ in worms: 176 ± 83 nmol/10 worms
[3]; incubation at 25 μM, 24 h
  ABZ in worms: 263 ± 173 nmol/10 worms
[3]; incubation at 50 μM, 24 h
  ABZ in worms: 551 ± 528 nmol/10 worms
[3]; incubation at 75 μM, 24 h
  ABZ in worms: 598 ± 336 nmol/10 worms
[3]; incubation at 100 μM, 24 h
  ABZ in worms: 641 ± 467 nmol/10 worms
[12]; intraperitoneal 100 mg/kg, 2 h
  albendazole in stomach content: 139 µmol/g
  albendazole in the mucosa of the large intestine: 8 µmol/g
[12]; oral 100 mg/kg, 5 and 8 h
  albendazole in small intestine content: around 5 μmol/g
[12]; oral 100 mg/kg, 2 h
  albendazole in large intestinal content: 208 µmol/g
  albendazole in small intestine content: 394 µmol/g
  albendazole in the mucosa of the small intestine: 5 µmol/g
[12]; oral 100 mg/kg, 5 h
  albendazole in large intestinal content: 57 µmol/g
[12]; oral 100 mg/kg, 8 h
  albendazole in large intestinal content: 16 µmol/g
[12]; oral 100 mg/kg, average between 2 and 8 h
  albendazole in stomach content: 114 µmol/g

## CN1CCCN=C1/C=C/c1cccc(O)c1 [Oxantel pamoate, oxantel pamoate]
[6]; serial dilution, 2013
  EC50: 4 µM

## CN1CCCN=C1/C=C/c1cccc(O)c1.O=C(O)c1cc2ccccc2c(Cc2c(O)c(C(=O)O)cc3ccccc23)c1O [Oxantel pamoate, oxantel pamoate]
[13]
  oxantel pamoate in plasma: could not quantify
[10]; oral 10 mg/kg
  Worm burden reduction: 93% [10 mg/kg] ^c
[11]
  drug quantity in worms, maximum: ≤ 34 nmol per ten T. muris
[11]; intraperitoneal 50 mg/kg, 2 h
  oxantel pamoate in worms: no compound could be quantified
[11]; oral 100 mg/kg, 5 h
  oxantel pamoate in worms: 34 nmol/10 worms
[11]; oral 100 mg/kg, 8 h
  oxantel pamoate in worms: 22 nmol/10 worms
[3]; exposure at 25 μM
  time after which uptake ceased: 8 h
[3]; incubation at 5 μM, 24 h
  OxP in worms: 13 ± 9 nmol/10 worms
[3]; incubation at 10 μM, 24 h
  OxP in worms: 27 ± 9 nmol/10 worms
[3]; incubation at 25 μM, 24 h
  OxP in worms: 65 ± 5 nmol/10 worms
[3]; incubation at 50 μM, 24 h
  OxP in worms: 155 ± 41 nmol/10 worms
[3]; incubation at 75 μM, 24 h
  OxP in worms: 169 ± 24 nmol/10 worms
[3]; incubation at 100 μM, 24 h
  OxP in worms: 197 ± 46 nmol/10 worms
[12]; intraperitoneal 50 mg/kg, 2 h
  oxantel pamoate in the large intestine: 7 µmol/g
  oxantel pamoate in the mucosal tissue of the large intestine: 17 µmol/g
  oxantel pamoate in the mucosal tissue of the small intestine: 2 µmol/g
  oxantel pamoate in the small intestine: 7 µmol/g
  oxantel pamoate in the stomach: 5 µmol/g
[12]; intraperitoneal 50 mg/kg, 2 h, below the LLOQ
  oxantel pamoate plasma level: 0.21 µM
[12]; oral 100 mg/kg, 2-8 h (all times)
  plasma concentration of the administered drug: < 700 nM
[12]; oral 100 mg/kg, 5 and 8 h
  administered drug in the small intestinal mucosa: 2 µmol/g
[12]; oral 100 mg/kg, 2 h
  administered drug in the large intestine: 6 µmol/g
  administered drug in the mucosa of the small intestine: 31 µmol/g
  administered drug in the small intestine: 1951 µmol/g
  administered drug in the stomach: 5278 µmol/g
[12]; oral 100 mg/kg, 5 h
  administered drug in the large intestine: 359 µmol/g
  administered drug in the small intestine: 54 µmol/g
  administered drug in the stomach: 302 µmol/g
[12]; oral 100 mg/kg, 8 h
  administered drug in the large intestine: 110 µmol/g
  administered drug in the small intestine: 61 µmol/g
  administered drug in the stomach: 364 µmol/g
